# Assays:
# [1] = target: T1, Gamma-aminobutyric acid receptor subunit alpha-1 (Homo sapiens, UniProt P14867+P18507+P47870); assay: Binding affinity to GABAA alpha-1-beta-2-gamma-2 receptor
# T1 sequence (P14867 whole entry): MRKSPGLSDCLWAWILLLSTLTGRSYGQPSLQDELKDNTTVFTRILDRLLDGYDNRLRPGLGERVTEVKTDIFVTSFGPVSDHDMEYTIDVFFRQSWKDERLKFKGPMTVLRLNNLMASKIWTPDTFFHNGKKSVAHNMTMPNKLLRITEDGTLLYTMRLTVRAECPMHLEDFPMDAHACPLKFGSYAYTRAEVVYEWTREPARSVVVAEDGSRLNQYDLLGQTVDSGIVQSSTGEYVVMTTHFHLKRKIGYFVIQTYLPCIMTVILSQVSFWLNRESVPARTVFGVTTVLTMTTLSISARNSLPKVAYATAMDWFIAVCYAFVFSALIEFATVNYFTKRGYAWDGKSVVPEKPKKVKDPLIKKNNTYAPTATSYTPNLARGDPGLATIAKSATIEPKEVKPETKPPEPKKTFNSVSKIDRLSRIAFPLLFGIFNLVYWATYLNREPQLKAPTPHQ
# [2] = target: T2, Gamma-aminobutyric acid receptor subunit alpha-5 (Homo sapiens, UniProt P18507+P31644+P47870); assay: Binding affinity to GABAA alpha-5-beta-2-gamma-2 receptor
# T2 sequence (P31644 whole entry): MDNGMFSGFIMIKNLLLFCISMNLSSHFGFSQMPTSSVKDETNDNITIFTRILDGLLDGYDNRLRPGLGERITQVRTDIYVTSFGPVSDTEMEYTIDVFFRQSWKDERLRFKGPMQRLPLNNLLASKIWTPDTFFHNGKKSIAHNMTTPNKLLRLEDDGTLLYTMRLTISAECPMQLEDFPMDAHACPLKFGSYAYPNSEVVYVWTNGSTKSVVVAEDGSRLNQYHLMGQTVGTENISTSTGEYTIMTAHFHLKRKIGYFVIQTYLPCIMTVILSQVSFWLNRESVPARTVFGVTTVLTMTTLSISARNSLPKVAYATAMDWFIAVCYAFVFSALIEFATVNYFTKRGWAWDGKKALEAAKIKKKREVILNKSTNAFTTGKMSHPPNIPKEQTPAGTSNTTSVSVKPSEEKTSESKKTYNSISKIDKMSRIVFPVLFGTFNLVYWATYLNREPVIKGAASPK
# Outline: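 Sf-9 insect cells infected with baculovirus carrying α5, β2 and γ2 subunits in equimolar ratio (2 MOI), harvested 60 h post-infection, then homogenized in 50 mM Tris-HCl pH 7.7. Incubated 90 min at 0 °C in triplicate; filtration and scintillation counting.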
# [3] = target: T3, GABA-A receptor; alpha-1/beta-3/gamma-2 (Homo sapiens, UniProt P14867+P18507+P28472); assay: Binding affinity to GABAA alpha-1-beta-3-gamma-2 receptor; type: protein-complex assay
# T3 sequence (P14867 whole entry): T1 sequence (P14867 whole entry)
# T3 sequence (P18507 whole entry): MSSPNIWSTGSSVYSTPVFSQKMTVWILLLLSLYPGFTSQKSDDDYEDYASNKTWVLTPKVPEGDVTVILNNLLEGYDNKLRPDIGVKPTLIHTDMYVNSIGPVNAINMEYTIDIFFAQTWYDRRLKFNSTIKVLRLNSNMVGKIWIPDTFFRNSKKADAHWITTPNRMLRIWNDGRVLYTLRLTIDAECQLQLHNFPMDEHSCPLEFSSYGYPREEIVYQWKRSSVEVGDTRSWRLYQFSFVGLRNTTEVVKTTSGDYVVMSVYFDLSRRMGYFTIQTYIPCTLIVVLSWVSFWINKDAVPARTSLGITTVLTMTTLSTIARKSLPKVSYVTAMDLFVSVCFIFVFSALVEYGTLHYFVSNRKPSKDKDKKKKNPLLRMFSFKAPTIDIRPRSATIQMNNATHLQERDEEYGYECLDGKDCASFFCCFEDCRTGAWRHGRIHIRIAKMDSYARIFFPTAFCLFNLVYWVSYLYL
# T3 sequence (P28472 whole entry): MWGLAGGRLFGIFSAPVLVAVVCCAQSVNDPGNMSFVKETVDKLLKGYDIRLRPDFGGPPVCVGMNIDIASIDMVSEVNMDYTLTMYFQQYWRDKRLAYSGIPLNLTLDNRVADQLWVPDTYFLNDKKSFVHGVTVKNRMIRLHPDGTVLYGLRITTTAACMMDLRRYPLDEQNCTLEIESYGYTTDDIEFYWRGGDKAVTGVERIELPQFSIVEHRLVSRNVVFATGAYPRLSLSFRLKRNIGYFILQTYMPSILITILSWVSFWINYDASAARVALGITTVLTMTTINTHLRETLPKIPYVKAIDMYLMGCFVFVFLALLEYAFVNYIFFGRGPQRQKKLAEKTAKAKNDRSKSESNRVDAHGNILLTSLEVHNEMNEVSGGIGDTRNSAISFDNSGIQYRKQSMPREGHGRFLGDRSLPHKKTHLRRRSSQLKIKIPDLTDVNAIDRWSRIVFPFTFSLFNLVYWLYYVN
# [4] = target: T2, Gamma-aminobutyric acid receptor subunit alpha-5; assay: Displacement of [3H]Ro15-4513 from GABAA alpha-5-beta-2-gamma-2 receptor expressed in Sf9 baculovirus system
# Outline: (§1)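 Homogenates of Sf-9 cells infected 60 h earlier with baculoviruses for each of the three subunits (2 MOI, equimolar), in 50 mM Tris-HCl pH 7.7. Competition against 0.5–1.0 nM [3H]-Ro15-4513, with unlabeled ligand from 40 pM to 10 µM (ethanol below 0.1%). Incubated 90 min at 0 °C, in triplicate. Separated by rapid filtration and read by scintillation counting.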
# [5] = target: T1, Gamma-aminobutyric acid receptor subunit alpha-1; assay: Displacement of [3H]Ro15-4513 from GABAA alpha-1-beta-2-gamma-2 receptor expressed in Sf9 baculovirus system; outline: as §1
smiles,measurement,setting,value
COc1ccc(-n2nc3c4ccccc4[nH]cc-3c2=O)cc1,Kd,[1],0.1 nM
same,Kd,[2],5 nM
COC(=O)c1cc2c(cn1)[nH]c1ccccc12 [BETA-CCM],Kd,[1],1 nM
same,Kd,[2],58 nM
C#Cc1ccc2c(c1)C(c1ccccc1)=NCC(=O)N2C,Kd,[1],76 nM
same,Kd,[2],7 nM
O=C1C2C=Nc3ccccc3C2=NN1c1ccccc1 (stereo not drawn) [CGS-8216],Kd,[1],8.3 nM
same,Kd,[2],200 nM
CCCOc1cc2c(cn1)[nH]c1ccccc12,Kd,[1],5 nM
same,Kd,[2],591 nM
CCCCC(=O)c1ncn2c3ccc(Cl)cc3c(=O)n(C)c12,Ki,[3],1580 nM
same,Ki,[2],166 nM
Nc1c(C(=O)c2ccc(Cl)cc2)sc2ccccc12,IC50,[4],1000 nM
same,IC50,[5],1000 nM
Cn1c(=O)c2cc(Cl)ccc2n2cnc(C(=O)OC(C)(C)C)c12,Ki,[3],17.3 nM
same,Ki,[2],0.65 nM
CCOCc1ncn2c3ccc(Cl)cc3c(=O)n(C)c12,Ki,[3],500 nM
same,Ki,[2],83 nM
CCOC(=O)c1ncn2c3ccc(C#C[Si](C)(C)C)cc3c(=O)n(C)c12,Kd,[1],121 nM
same,Kd,[2],5 nM
Cn1c(=O)c2cc(Cl)ccc2n2cnc(CO)c12,Ki,[3],> 300 nM
same,Ki,[2],> 300 nM
CN1C(=O)CN=C(c2ccccc2)c2ccccc21,IC50,[4],> 10000 nM
same,IC50,[5],> 10000 nM
Cn1c(=O)c2cc(Cl)ccc2n2cnc(C(=O)OCC3CC3)c12,Ki,[3],16.4 nM
same,Ki,[2],9.8 nM
CSC1SC(C(=O)c2ccc(Cl)cc2)C2CC(C)(C)CC(=O)C12 (stereo not drawn),IC50,[4],210 nM
same,IC50,[5],580 nM
CSc1nccc(-c2ccc(S(=O)(=O)Nc3ccc(Cl)cc3)s2)n1,IC50,[4],> 10000 nM
same,IC50,[5],470 nM
CCOC(=O)c1cc2c(cn1)[nH]c1ccccc12,Kd,[1],1 nM
CCOC(=O)c1ncn2c1[C@@H]1CCN1C(=O)c1cc(C#C[Si](C)(C)C)ccc1-2,Kd,[1],83 nM
same,Kd,[2],2.6 nM
CC(=O)c1ncn2c3ccc(Cl)cc3c(=O)n(C)c12,Ki,[3],17500 nM
same,Ki,[2],2610 nM
CCOc1cc2c(cn1)[nH]c1ccccc12,Kd,[1],1.2 nM
same,Kd,[2],826 nM
CC(=O)NC1N=C(c2ccccc2)c2ccccc2NC1=O (stereo not drawn),IC50,[4],> 10000 nM
same,IC50,[5],> 10000 nM
CCCCCc1ncn2c3ccc(Cl)cc3c(=O)n(C)c12,Ki,[3],2050 nM
same,Ki,[2],369 nM
COCc1c(C(=O)OC(C)C)ncc2[nH]c3ccc(OCc4ccccc4)cc3c12 [ABECARNIL],Kd,[1],1 nM
same,Kd,[2],8.4 nM
Cn1c(=O)c2cc(C#C[Si](C)(C)C)ccc2n2cnc(C(=O)OC(C)(C)C)c12,Kd,[1],197 nM
same,Kd,[2],58 nM
Cn1c(=O)c2cc(Cl)ccc2n2cnc(CCl)c12,Ki,[3],500 nM
same,Ki,[2],500 nM
CSC1SC(C(=O)c2cccc([N+](=O)[O-])c2)C2CC(C)(C)CC(=O)C12 (stereo not drawn),IC50,[4],> 10000 nM
same,IC50,[5],> 10000 nM
CSC1SC(C(=O)c2ccc(Cl)cc2)C2CCCC(=O)C12 (stereo not drawn),IC50,[4],550 nM
same,IC50,[5],580 nM
CCOC(=O)c1[nH]cc2nc3cc(OC)c(OC)cc3c-2c1CC,Kd,[1],8 nM
same,Kd,[2],1 nM
Cc1nn(Cc2nc(-c3cccc([N+](=O)[O-])c3)cs2)c(C)c1Br,IC50,[4],> 10000 nM
same,IC50,[5],> 10000 nM
CC(C)(C)OC(=O)c1cc2c3ccccc3nc-2c[nH]1,Kd,[1],1 nM
same,Kd,[2],111 nM
CCc1ncn2c3ccc(Cl)cc3c(=O)n(C)c12,Ki,[3],408 nM
same,Ki,[2],182 nM
O=C1C2C=Nc3ccccc3C2=NN1c1ccc(Cl)cc1 (stereo not drawn) [CGS-9896],Kd,[1],0.3 nM
same,Kd,[2],40 nM
CCOC(=O)c1ncn2c1C1CCCN1C(=O)c1cc(C#C[Si](C)(C)C)ccc1-2 (stereo not drawn),Kd,[1],200 nM
same,Kd,[2],4 nM

# From ChEMBL document CHEMBL1157475, “Selective influence on contextual memory: physiochemical properties associated with selectivity of benzodiazepine ligands at GABAA receptors containing the alpha5 subunit” (J Med Chem, 2008)
